Assay results taken from ChEMBL document CHEMBL1136044, “Antitrypanosomal activities and cytotoxicity of 5-nitro-2-furancarbohydrazides” (Bioorg Med Chem Lett, 2002).

Legend:
Trypanosoma cruzi = test: Evaluated in vitro for antitrypanosomal activity against Trypanosoma cruzi; assay type: functional; details: read-out: ED50 (the source's name)
In short: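 Mouse peritoneal macrophages were seeded at 30,000 per well. After 24 h, about 100,000 T. cruzi trypomastigotes were added per well with 2-fold drug dilutions, then held 4 days at 37 °C in 5% CO2. After methanol fixation and Giemsa staining, % reduction of total parasite load (free trypomastigotes plus intracellular amastigotes) versus untreated cultures was scored microscopically; ED50 was extrapolated.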

[1] = Tested for cytotoxicity towards mouse peritoneal macrophages (MPM); assay type: functional
In short: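 Peritoneal macrophages were harvested 48 h after potato-starch stimulation and seeded at 30,000 per well. After 24 h they were washed and given two-fold drug dilutions (32 down to 1.6) in RPMI + 5% FCS, with final DMSO below 0.5%. Cultures ran 7 days at 37 °C in 5% CO2 alongside untreated controls.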

Trypanosoma brucei = test: Evaluated in vitro for antitrypanosomal activity against Trypanosoma brucei; assay type: functional; details: read-out: ED50 (the source's name)
In short: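 T. brucei bloodstream forms were grown in HMI-9 medium. 10,000 haemoflagellates per well were exposed to different drug concentrations for 4 days; ED50 was reported.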

MRC5 = test: Tested for cytotoxicity towards human MRC-5 cells; assay type: functional
In short: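 MRC-5 cells were seeded at 5000 per well and washed after 24 h. Two-fold drug dilutions (32 down to 1.6) were added in RPMI + 5% FCS, with final DMSO below 0.5%. After 7 days at 37 °C in 5% CO2, MTT absorbance at 540 nm was read as % reduction versus untreated controls to give CC50.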

Leishmania infantum = test: Evaluated in vitro for antitrypanosomal activity against Leishmania infantum; assay type: functional; details: read-out: ED50 (the source's name)
In short: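 Primary mouse peritoneal macrophages, 30,000 per well on culture slides. After 24 h, L. infantum amastigotes from the spleen of an infected donor animal were added at a 10/1 infection ratio with two-fold drug dilutions. Incubation was 7 days at 37 °C in 5% CO2. Wright-stained slides were scored microscopically for % reduction of parasite load or infected macrophages, and ED50 was extrapolated.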

Trypanothione reductase = Trypanothione reductase (Trypanosoma cruzi, UniProt P28593); test: Compound was tested for inhibition of trypanothione reductase from Trypanosoma cruzi
In short: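 T. cruzi trypanothione reductase assay, with trypanothione disulfide as substrate and 0.02 U TR per assay; IC50 determined over increasing compound concentrations.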

Sequence of Trypanothione reductase (P28593 whole entry): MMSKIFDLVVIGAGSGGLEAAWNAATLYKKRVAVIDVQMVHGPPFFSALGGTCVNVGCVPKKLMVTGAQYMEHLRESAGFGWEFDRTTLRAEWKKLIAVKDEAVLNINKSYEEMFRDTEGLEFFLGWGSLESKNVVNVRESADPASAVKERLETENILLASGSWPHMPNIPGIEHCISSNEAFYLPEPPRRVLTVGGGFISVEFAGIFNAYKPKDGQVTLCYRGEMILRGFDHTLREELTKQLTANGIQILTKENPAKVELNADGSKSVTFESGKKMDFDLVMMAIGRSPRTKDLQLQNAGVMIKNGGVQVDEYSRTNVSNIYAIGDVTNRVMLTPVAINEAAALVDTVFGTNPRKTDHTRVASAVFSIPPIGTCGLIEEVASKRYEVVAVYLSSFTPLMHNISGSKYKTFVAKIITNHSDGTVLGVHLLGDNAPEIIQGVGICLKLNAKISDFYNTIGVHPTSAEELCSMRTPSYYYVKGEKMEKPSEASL

SMILES | EC50 (Trypanosoma cruzi) [µM] | CC50 [1] [µM] | EC50 (Trypanosoma brucei) [µM] | CC50 (MRC5) [µM] | EC50 (Leishmania infantum) [µM] | IC50 (Trypanothione reductase) [µM]
Nc1ccc2cc(C(=O)NNC(=O)c3ccc([N+](=O)[O-])o3)ccc2c1 | 4 | 32 | 0.64 | 0.77 | 8 | –
O=C(NNC(=O)c1ccc([N+](=O)[O-])o1)c1ccccc1 | 16 | 32 | 32 | 17 | > 32 | –
CC(C)(C)OC(=O)NNC(=O)c1ccc([N+](=O)[O-])o1 | 1 | 32 | 2 | 12 | > 32 | > 50
NNC(=O)c1ccc([N+](=O)[O-])o1 | 0.5 | 32 | 5 | 9 | > 32 | > 50
O=C(NNC(=O)c1cccc2ccccc12)c1ccc([N+](=O)[O-])o1 | 3 | 32 | 0.4 | 1 | 8 | –
O=C(NNC(=O)c1ccc([N+](=O)[O-])o1)c1ccc([N+](=O)[O-])o1 | 3 | 32 | 3 | 4 | 8 | > 50
CC(C)(C)OC(=O)Nc1ccc2cc(C(=O)NNC(=O)c3ccc([N+](=O)[O-])o3)ccc2c1 | 1 | 32 | 0.5 | 2 | 8 | –
CC(C)(C)OC(=O)N[C@@H](C(=O)NNC(=O)c1ccc([N+](=O)[O-])o1)c1ccccc1 | 4 | 32 | 0.25 | 6 | 8 | –
CC1CS(=O)(=O)CCN1/N=C/c1ccc([N+](=O)[O-])o1 (centres undefined) [NIFURTIMOX] | 0.4 | – | – | > 50 | – | –
O=C(Cc1ccccc1)NNC(=O)c1ccc([N+](=O)[O-])o1 | 1 | 32 | 0.3 | 2 | 8 | –
N[C@@H](C(=O)NNC(=O)c1ccc([N+](=O)[O-])o1)c1ccccc1 | 2 | 32 | 2 | 14 | > 32 | –
O=C(O)c1ccc([N+](=O)[O-])o1 [5-NITRO-2-FUROIC ACID] | > 32 | 32 | 5 | > 32 | > 32 | –
O=C(NNC(=O)c1ccc([N+](=O)[O-])o1)c1ccc2ccccc2c1 | 4 | 32 | 0.13 | 2 | 8 | –
O=C(NNS(=O)(=O)c1ccc2ccccc2c1)c1ccc([N+](=O)[O-])o1 | > 32 | 32 | 28 | 18 | > 32 | –
Nc1nc(N)nc(Nc2ccc([As]3SCC(CO)S3)cc2)n1 (centres undefined) [MELARSOPROL] | – | – | 0.2 | – | – | –
O=C(NNS(=O)(=O)c1ccccc1)c1ccc([N+](=O)[O-])o1 | 16 | 32 | 2 | 4 | > 32 | –
COC(=O)c1ccc([N+](=O)[O-])o1 | > 32 | 32 | > 32 | > 32 | > 32 | –
O=C(Cn1ccnc1[N+](=O)[O-])NCc1ccccc1 [BENZNIDAZOLE] | 3.13 | – | – | > 50 | – | –
O=C(Cc1ccc2ccccc2c1)NNC(=O)c1ccc([N+](=O)[O-])o1 | 0.4 | 32 | 0.59 | 4 | 8 | > 25
O=C(NNS(=O)(=O)c1cccc2ccccc12)c1ccc([N+](=O)[O-])o1 | 0.8 | 32 | 1 | 0.75 | 8 | –
